According to ChEMBL document CHEMBL3758135 (J Nat Prod, 2015):

Assays:
Prostaglandin E synthase = molecular target: T1, Prostaglandin E synthase (Homo sapiens, UniProt O14684); assay: Inhibition of mPGES-1 in human IL-1beta-stimulated A549 cell microsomes assessed as reduction of PGE2 formation from PGH2 preincubated for 15 mins by HPLC analysis; assay type: cell-based
T1 sequence (O14684 whole entry): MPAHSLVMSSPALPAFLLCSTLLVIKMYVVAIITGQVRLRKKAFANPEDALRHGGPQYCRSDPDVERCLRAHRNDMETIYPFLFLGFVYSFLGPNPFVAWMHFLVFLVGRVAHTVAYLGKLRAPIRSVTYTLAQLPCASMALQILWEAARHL
In short: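 A549 cells stimulated with 2 ng/mL IL-1β for 72 h at 37 °C, 5% CO2, then sonicated and homogenized. Microsomal pellet collected at 174000g, 1 h, 4 °C. Membranes diluted in 0.1 M K3PO4, pH 7.4, with 2.5 mM glutathione. Compound or vehicle added for 15 min at 4 °C. Reaction started with 20 μM PGH2, stopped after 1 min with FeCl2/citric acid containing 11β-PGE2 internal standard. PGE2 measured by SPE-HPLC.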

Histone deacetylase = assay: Inhibition of HDAC in human HeLa cell nuclear extract using BML-KI104 Fluor de Lys as substrate by fluorescence-based assay

`COc1cc(/C=C/C(=O)CC(=O)/C=C/c2ccc(OCC=C(C)C)c(OC)c2)ccc1O` was tested, and the IC50 (Prostaglandin E synthase) was 0.93 µM and the IC50 (Histone deacetylase) was 5620 µM.
`COc1cc(/C=C/C(=O)CC(=O)/C=C/c2ccc(OCC=C(C)C)c(OC)c2)ccc1OCC=C(C)C` gave an IC50 (Prostaglandin E synthase) of 2 µM and an IC50 (Histone deacetylase) of 347 µM.
`COc1cc(/C=C/C(=O)CC(=O)/C=C/c2ccc(OC/C=C(\C)CCC=C(C)C)c(OC)c2)ccc1OC/C=C(\C)CCC=C(C)C` showed an IC50 (Prostaglandin E synthase) of 2 µM and an IC50 (Histone deacetylase) of 188 µM.
`COc1cc(/C=C/C(=O)C(CC=C(C)C)(CC=C(C)C)C(=O)/C=C/c2ccc(OCC=C(C)C)c(OC)c2)ccc1OCC=C(C)C` showed an IC50 (Prostaglandin E synthase) of 2 µM.
`COc1cc(/C=C/C(=O)C(CC=C(C)C)C(=O)/C=C/c2ccc(OCC=C(C)C)c(OC)c2)ccc1OCC=C(C)C` gave an IC50 (Prostaglandin E synthase) of 2 µM.
`COc1cc(/C=C/C(=O)C(C/C=C(\C)CCC=C(C)C)C(=O)/C=C/c2ccc(OC/C=C(\C)CCC=C(C)C)c(OC)c2)ccc1OC/C=C(\C)CCC=C(C)C` gave an IC50 (Prostaglandin E synthase) of 2 µM and an IC50 (Histone deacetylase) of 217 µM.
`COc1cc(/C=C/C(=O)CC(=O)/C=C/c2ccc(OC/C=C(\C)CCC=C(C)C)c(OC)c2)ccc1O` was tested, and the IC50 (Prostaglandin E synthase) was 1.02 µM and the IC50 (Histone deacetylase) was 495 µM.
`COc1cc(/C=C/C(=O)CC(=O)/C=C/c2ccc(OC/C=C(\C)CC/C=C(\C)CCC=C(C)C)c(OC)c2)ccc1O` was tested, and the IC50 (Prostaglandin E synthase) was 2 µM and the IC50 (Histone deacetylase) was 84.2 µM.
`COc1cc(/C=C/C(=O)C(C/C=C(\C)CCC=C(C)C)(C/C=C(\C)CCC=C(C)C)C(=O)/C=C/c2ccc(OC/C=C(\C)CCC=C(C)C)c(OC)c2)ccc1OC/C=C(\C)CCC=C(C)C` showed an IC50 (Prostaglandin E synthase) of 2 µM and an IC50 (Histone deacetylase) of 786 µM.
For `COc1cc(/C=C/C(=O)CC(=O)/C=C/c2ccc(OC/C=C(\C)CC/C=C(\C)CCC=C(C)C)c(OC)c2)ccc1OC/C=C(\C)CC/C=C(\C)CCC=C(C)C`, the IC50 (Prostaglandin E synthase) was 2 µM and the IC50 (Histone deacetylase) was 122 µM.
For `COc1cc(/C=C/C(=O)CC(=O)/C=C/c2ccc(O)c(OC)c2)ccc1O` [CURCUMIN], the IC50 (Prostaglandin E synthase) was 0.22 µM.
